In ChEMBL document CHEMBL1124622, “Synthesis and antiviral activity of 3'-C-cyano-3'-deoxynucleosides” (J Med Chem, 1989):
≈ marks a conversion by molar mass, not a printed value.

Columns and labels:
[1] = tested on: Moloney murine sarcoma virus; assay: In vitro effective dose against Moloney murine sarcoma virus induced transformation of C3H embryo fibroblast cells.; assay type: functional; conditions: read-out: ED50 (the source's name)
Method in brief: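 C3H mouse embryo cells are seeded at 20 000 cells/mL per well and grown 24 h. They are infected with 80 foci-forming units of Moloney MSV for 90 min, then given fresh medium with varying compound concentrations. Transformation is examined microscopically after 6-7 days. ED50 is the dose giving a 50% reduction in transformation.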

[2] = In vitro minimum cytotoxic concentration in C3H embryo fibroblast cells.; assay type: functional; conditions: Mus musculus
Method in brief: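 Minimal cytotoxic concentration in C3H mouse embryo cells, run in the same 48-well setup as the MSV transformation assay: the concentration producing microscopically visible alteration of cell morphology.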

[3] = (§1) Minimum cytotoxic concentration in HeLa cell cultures; assay type: cell-based; conditions: human, HeLa cells
[4] = tested on: Vesicular stomatitis virus; assay: (§2) Minimum inhibitory concentration against Vesicular stomatitis virus in HeLa cell cultures; assay type: functional
Method in brief: (§3)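 Confluent HeLa, Vero or primary rabbit kidney cell cultures in microtiter trays are inoculated with 100 CCID50 of virus. After 1 h adsorption, residual virus is removed and cells are incubated with varying compound concentrations. Cytopathogenicity is recorded once it is complete in untreated virus-infected controls. MIC is the concentration inhibiting virus-induced cytopathogenicity.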

[5] = tested on: Enterovirus C; assay: (§4) Minimum inhibitory concentration against polio virus 1 in HeLa cell cultures; assay type: functional; method in brief: as §3
[6] = organism: Homo sapiens; assay: Cytotoxic dose against uninfected human MT-4 cell; assay type: functional; conditions: MT4, read-out: CD50 (the source's name)
Method in brief: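 Cytotoxicity counterpart of the HIV assay: uninfected human MT-4 lymphocytes exposed to the compounds. CD50 is the dose that reduces viability of these uninfected cells by 50%.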

[7] = tested on: Human immunodeficiency virus 1; assay: Effective dose against HIV-1 induced cytopathogenicity in human MT-4 cell.; assay type: functional; conditions: Human immunodeficiency virus 1, MT4; read-out: ED50 (the source's name)
Method in brief: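 HIV (HTLV-III_B) is taken from the culture supernatant of a persistently infected HUT-78 line. Human MT-4 lymphocytes are infected and the assay scores inhibition of virus-induced cytopathogenicity. ED50 is the dose giving 50% protection of MT-4 cells against the viral cytopathic effect.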

[8] = (§5) Minimum cytotoxic concentration in primary rabbit kidney cell cultures; assay type: cell-based, Oryctolagus cuniculus; conditions: primary rabbit kidney cells
[9] = tested on: Coxsackievirus; assay: (§6) Minimum inhibitory concentration against Coxsackie virus B4 in Vero cell cultures; assay type: functional; method in brief: as §3
[10] = tested on: Semliki Forest virus; assay: Minimum inhibitory concentration against forest virus in Vero cell cultures; assay type: functional; method in brief: as §3
[11] = tested on: Sindbis virus; assay: Minimum inhibitory concentration against Sindbis virus in Vero cell cultures; assay type: functional; method in brief: as §3
[12] = tested on: Human respirovirus 3; assay: (§7) Minimum inhibitory concentration against parainfluenza 3 virus in Vero cell cultures; assay type: functional; method in brief: as §3
[13] = tested on: Reovirus sp.; assay: (§8) Minimum inhibitory concentration against reovirus in Vero cell cultures; assay type: functional; method in brief: as §3
[14] = tested on: Vesicular stomatitis virus; assay: Minimum inhibitory concentration against Vesicular stomatitis virus in primary rabbit kidney cell cultures; assay type: functional; method in brief: as §3
[15] = tested on: Coxsackievirus B4; assay: (§9) Minimum inhibitory concentration against Coxsackie virus B4 in HeLa cell cultures; assay type: functional; conditions: Enterovirus B; method in brief: as §3
[16] = (§10) Minimum cytotoxic concentration in Vero cell cultures; assay type: cell-based; conditions: chlorocebus sabaeus, Vero cells
[17] = tested on: HeLa; assay: as §2; assay type: functional; conditions: Homo sapiens; method in brief: as §3
[18] = tested on: HeLa; assay: as §4; assay type: functional; conditions: Homo sapiens; method in brief: as §3
[19] = inimum cytotoxic concentration in Vero cell cultures; assay type: cell-based; conditions: chlorocebus sabaeus, Vero cells
[20] = tested on: Coxsackievirus B4; assay: as §6; assay type: functional; conditions: Enterovirus B; method in brief: as §3
[21] = tested on: Mammalian orthoreovirus 1; assay: as §8; assay type: functional; method in brief: as §3
[22] = tested on: Vaccinia virus; assay: Minimum inhibitory concentration against Vaccinia virus in primary rabbit kidney cell cultures; assay type: functional; conditions: Orthopoxvirus vaccinia; method in brief: as §3
[23] = tested on: HeLa; assay: as §9; assay type: functional; conditions: Homo sapiens; method in brief: as §3
[24] = tested on: HeLa; assay: as §1; assay type: functional; conditions: Homo sapiens
[25] = organism: Oryctolagus cuniculus; assay: as §5; assay type: functional
[26] = tested on: Vero; assay: as §10; assay type: functional; conditions: Chlorocebus sabaeus
[27] = tested on: Vero; assay: as §7; assay type: functional, Human respirovirus 3; conditions: Chlorocebus sabaeus; method in brief: as §3

Compound | EC50 [1] [µg/mL] | MCC [2] [µg/mL] | MCC [3] [µg/mL] | CC50 [6] [µM] | EC50 [7] [µM] | MCC [8] [µg/mL] | MIC [10] [µg/mL] | MIC [11] [µg/mL] | MIC [12] [µg/mL] | MIC [14] [µg/mL] | MIC [17] [µg/mL] | MIC [18] [µg/mL] | MIC [20] [µg/mL] | MIC [21] [µg/mL] | MIC [22] [µg/mL] | MIC [23] [µg/mL] | other results
N#C[C@H]1[C@@H](O)[C@H](n2cnc3c(N)ncnc32)O[C@@H]1CO | 8.5 (≈ 30.8 µM) | > 40 | > 200 | 3.8 | > 1.6 | > 400 | 20 (≈ 72.4 µM) | 10 (≈ 36.2 µM) | > 100 | > 400 |  |  |  |  |  |  | MIC [4]: > 100 µg/mL; MIC [5]: > 100 µg/mL; MIC [9]: > 100 µg/mL; MIC [13]: > 40 µg/mL; MIC [15]: 200 µg/mL (≈ 724 µM); MCC [16]: 100 µg/mL
CC(C)(C)[Si](C)(C)OC[C@H]1O[C@@H](n2cnc3c(N)ncnc32)[C@H](O[Si](C)(C)C(C)(C)C)[C@H]1C#N | 16 (≈ 31.7 µM) | 80 | > 100 | 25 | > 16 | > 100 | > 40 | 20 (≈ 39.6 µM) | > 10 | > 40 | > 40 | > 40 | 20 (≈ 39.6 µM) | > 10 | > 40 | > 40 | MCC [19]: > 40 µg/mL
Nc1ncnc2c1ncn2C[C@H](O)CO [(S)-DHPA] |  |  |  |  |  |  | > 400 | > 400 |  | 20 (≈ 95.6 µM) | > 400 | > 400 | 100 (≈ 478 µM) | 7 (≈ 33.5 µM) | 20 (≈ 95.6 µM) | 2 (≈ 9.56 µM) | MCC [24]: > 400 µg/mL; MCC [25]: ≥ 400 µg/mL; MCC [26]: 400 µg/mL; MIC [27]: 150 µg/mL (≈ 717 µM)
